Data from ChEMBL document CHEMBL4706664, “Rational drug design of 6-substituted 4-anilino-2-phenylpyrimidines for exploration of novel ABCG2 binding site” (Eur J Med Chem, 2021).

Test system: not listed separately
Experiment: Cytotoxicity against wild-type MDCK-II cells assessed as reduction in cell viability measured after 72 hrs by MTT assay
Format: cell-based, Canis lupus familiaris
Settings: dog; call rule not given here
Procedure, shortened: (§1)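 MTT cell viability. Compound dilution series prepared in culture medium at 3.16 µM to 1 mM (dilution stock; added 20 µL to 180 µL cells). Seeding per well: MDCK II and MDCK II BCRP 2000, A2780 and A2780/ADR 8000, H69AR 20,000. Incubated 72 h, 37 °C, 5% CO2. MTT 5 mg/mL added for 60 min, formazan dissolved in DMSO, absorbance 570 nm (690 nm background). Medium = 100%, 10% DMSO = 0% viability. GI50 by four-parameter logistic fit. Mean ± SEM of at least three independent experiments.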

Row | Structure (SMILES) | GI50 at 72 h
1 | N#Cc1ccc(Nc2cc(NCc3cccnc3)nc(-c3ccccc3)n2)cc1 | 7.47 µM
2 | N#Cc1ccc(Nc2cc(Nc3cccc(O)c3)nc(-c3ccccc3)n2)cc1 | 5.24 µM
3 | CNc1cc(Nc2ccc(C#N)cc2)nc(-c2ccccc2)n1 | 34.1 µM
4 | N#Cc1ccc(Nc2cc(NCc3ccncc3)nc(-c3ccccc3)n2)cc1 | 10.7 µM
5 | N#Cc1ccc(Nc2cc(NCc3ccccn3)nc(-c3ccccc3)n2)cc1 | 9.44 µM
6 | CCCCNc1cc(Nc2ccc(C#N)cc2)nc(-c2ccccc2)n1 | 8.32 µM
7 | CCc1c2c(nc3ccc(O)cc13)-c1cc3c(c(=O)n1C2)COC(=O)[C@]3(O)CC [7-ETHYL-10-HYDROXYCAMPTOTHECIN] | 0.139 µM
8 | N#Cc1ccc(Nc2cc(NCCCCc3ccccc3)nc(-c3ccccc3)n2)cc1 | 10.6 µM
9 | CCCNc1cc(Nc2ccc(C#N)cc2)nc(-c2ccccc2)n1 | 8.34 µM

Test system: not listed separately
Experiment: Cytotoxicity against ABCC1 over expressing human NCI-H69AR cells assessed as reduction in cell viability measured after 72 hrs by MTT assay
Format: ADME, cell-based
Settings: ABCC1 overexpressing NCI-H69AR cells
Procedure, shortened: as §1

Row | Structure (SMILES) | GI50 at 72 h
10 | N#Cc1ccc(Nc2cc(Nc3cccc(O)c3)nc(-c3ccccc3)n2)cc1 | 11 µM
11 | CCCNc1cc(Nc2ccc(C#N)cc2)nc(-c2ccccc2)n1 | 23 µM

Test system: ABCG2
Experiment: Therapeutic index, ratio of GI50 for cytotoxicity against ABCG2 overexpressing MDCK-II cells to IC50 for inhibition of ABCG2 (unknown origin) expressed in MDCK-II cells
Settings: dog

Row | Structure (SMILES) | selectivity ratio
12 | N#Cc1ccc(Nc2cc(NCc3cccnc3)nc(-c3ccccc3)n2)cc1 | 14.9
13 | CNc1cc(Nc2ccc(C#N)cc2)nc(-c2ccccc2)n1 | 180
14 | N#Cc1ccc(Nc2cc(NCc3ccncc3)nc(-c3ccccc3)n2)cc1 | 23.1
15 | N#Cc1ccc(Nc2cc(NCc3ccccn3)nc(-c3ccccc3)n2)cc1 | 40.8
16 | CCCCNc1cc(Nc2ccc(C#N)cc2)nc(-c2ccccc2)n1 | 12.2
17 | N#Cc1ccc(Nc2cc(NCCCCc3ccccc3)nc(-c3ccccc3)n2)cc1 | 65

Target: ABCB1 (Homo sapiens, UniProt P08183)
Experiment: Inhibition of ABCB1 (unknown origin) expressed in human A2780 ADR cells assessed as reduction in calcein AM efflux at 10 uM preincubated for 30 mins followed by calcein AM addition and measured at 60 secs interval for 1 hr by fluorescence assay relative to control
Format: cell-based
Settings: A2780 ADR cells expressing ABCB1, probe calcein AM, time 90 min
Procedure, shortened: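 Calcein AM accumulation in A2780/ADR cells (30,000/well, Krebs-HEPES buffer pH 7.4). Cells preincubated with compound 30 min at 37 °C, 5% CO2. Screening at 10 µM.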

Chain of ABCB1 (P08183 whole entry): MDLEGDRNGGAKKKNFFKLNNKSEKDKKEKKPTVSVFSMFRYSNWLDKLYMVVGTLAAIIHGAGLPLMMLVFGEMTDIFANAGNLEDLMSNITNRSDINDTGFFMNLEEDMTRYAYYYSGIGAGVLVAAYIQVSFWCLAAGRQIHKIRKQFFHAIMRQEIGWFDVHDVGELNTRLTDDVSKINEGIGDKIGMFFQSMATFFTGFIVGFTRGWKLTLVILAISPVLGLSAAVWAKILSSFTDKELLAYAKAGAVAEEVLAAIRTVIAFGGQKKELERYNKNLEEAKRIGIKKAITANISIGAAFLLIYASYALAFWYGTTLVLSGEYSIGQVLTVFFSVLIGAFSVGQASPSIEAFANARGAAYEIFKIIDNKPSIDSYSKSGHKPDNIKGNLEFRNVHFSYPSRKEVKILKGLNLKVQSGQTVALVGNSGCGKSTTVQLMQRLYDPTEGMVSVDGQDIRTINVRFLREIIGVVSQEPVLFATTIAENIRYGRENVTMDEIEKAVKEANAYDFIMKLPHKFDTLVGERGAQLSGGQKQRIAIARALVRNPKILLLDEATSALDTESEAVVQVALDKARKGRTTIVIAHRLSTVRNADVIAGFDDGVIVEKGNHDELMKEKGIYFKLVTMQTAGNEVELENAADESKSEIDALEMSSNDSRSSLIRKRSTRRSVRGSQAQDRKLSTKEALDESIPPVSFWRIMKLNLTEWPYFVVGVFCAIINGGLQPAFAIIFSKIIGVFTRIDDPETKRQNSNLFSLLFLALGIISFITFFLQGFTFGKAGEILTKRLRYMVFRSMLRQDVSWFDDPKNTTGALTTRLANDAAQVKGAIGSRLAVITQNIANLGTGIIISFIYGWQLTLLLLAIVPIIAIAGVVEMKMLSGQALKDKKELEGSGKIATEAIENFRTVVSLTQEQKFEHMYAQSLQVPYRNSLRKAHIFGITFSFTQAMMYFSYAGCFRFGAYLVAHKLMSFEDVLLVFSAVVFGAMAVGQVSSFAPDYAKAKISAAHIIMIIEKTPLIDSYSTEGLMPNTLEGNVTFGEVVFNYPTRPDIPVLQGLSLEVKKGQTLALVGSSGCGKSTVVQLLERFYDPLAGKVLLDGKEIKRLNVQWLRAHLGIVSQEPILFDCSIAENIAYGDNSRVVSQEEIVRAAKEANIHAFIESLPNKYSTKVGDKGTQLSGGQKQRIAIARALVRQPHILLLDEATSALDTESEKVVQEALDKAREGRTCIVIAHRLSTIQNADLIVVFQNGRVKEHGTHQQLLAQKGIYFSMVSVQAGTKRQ

Row | inhibition at 1 h, 10 µM | Structure (SMILES)
18 | > 20% | N#Cc1ccc(Nc2cc(Nc3cccc(O)c3)nc(-c3ccccc3)n2)cc1
19 | > 20% | CNc1cc(Nc2ccc(C#N)cc2)nc(-c2ccccc2)n1
20 | > 20% | N#Cc1ccc(Nc2cc(NCc3ccccn3)nc(-c3ccccc3)n2)cc1
21 | > 20% | CCCCNc1cc(Nc2ccc(C#N)cc2)nc(-c2ccccc2)n1
22 | > 20% | CCCNc1cc(Nc2ccc(C#N)cc2)nc(-c2ccccc2)n1

Continued, compound first:

Row | Structure (SMILES) | inhibition at 1 h, 10 µM
23 | N#Cc1ccc(Nc2cc(NCc3cccnc3)nc(-c3ccccc3)n2)cc1 | > 20%
24 | N#Cc1ccc(Nc2cc(NCc3ccncc3)nc(-c3ccccc3)n2)cc1 | > 20%

Target: ABCC1 (Homo sapiens, UniProt P33527)
Experiment: Inhibition of ABCC1 (unknown origin) expressed in human NCI-H69AR cells assessed as reduction in calcein AM efflux at 10 uM preincubated for 30 mins followed by calcein AM addition and measured at 60 secs interval for 1 hr by fluorescence assay relative to control
Format: cell-based
Settings: NCI-H69AR cells expressing ABCC1, probe calcein AM, time 90 min

Chain of ABCC1 (P33527 whole entry): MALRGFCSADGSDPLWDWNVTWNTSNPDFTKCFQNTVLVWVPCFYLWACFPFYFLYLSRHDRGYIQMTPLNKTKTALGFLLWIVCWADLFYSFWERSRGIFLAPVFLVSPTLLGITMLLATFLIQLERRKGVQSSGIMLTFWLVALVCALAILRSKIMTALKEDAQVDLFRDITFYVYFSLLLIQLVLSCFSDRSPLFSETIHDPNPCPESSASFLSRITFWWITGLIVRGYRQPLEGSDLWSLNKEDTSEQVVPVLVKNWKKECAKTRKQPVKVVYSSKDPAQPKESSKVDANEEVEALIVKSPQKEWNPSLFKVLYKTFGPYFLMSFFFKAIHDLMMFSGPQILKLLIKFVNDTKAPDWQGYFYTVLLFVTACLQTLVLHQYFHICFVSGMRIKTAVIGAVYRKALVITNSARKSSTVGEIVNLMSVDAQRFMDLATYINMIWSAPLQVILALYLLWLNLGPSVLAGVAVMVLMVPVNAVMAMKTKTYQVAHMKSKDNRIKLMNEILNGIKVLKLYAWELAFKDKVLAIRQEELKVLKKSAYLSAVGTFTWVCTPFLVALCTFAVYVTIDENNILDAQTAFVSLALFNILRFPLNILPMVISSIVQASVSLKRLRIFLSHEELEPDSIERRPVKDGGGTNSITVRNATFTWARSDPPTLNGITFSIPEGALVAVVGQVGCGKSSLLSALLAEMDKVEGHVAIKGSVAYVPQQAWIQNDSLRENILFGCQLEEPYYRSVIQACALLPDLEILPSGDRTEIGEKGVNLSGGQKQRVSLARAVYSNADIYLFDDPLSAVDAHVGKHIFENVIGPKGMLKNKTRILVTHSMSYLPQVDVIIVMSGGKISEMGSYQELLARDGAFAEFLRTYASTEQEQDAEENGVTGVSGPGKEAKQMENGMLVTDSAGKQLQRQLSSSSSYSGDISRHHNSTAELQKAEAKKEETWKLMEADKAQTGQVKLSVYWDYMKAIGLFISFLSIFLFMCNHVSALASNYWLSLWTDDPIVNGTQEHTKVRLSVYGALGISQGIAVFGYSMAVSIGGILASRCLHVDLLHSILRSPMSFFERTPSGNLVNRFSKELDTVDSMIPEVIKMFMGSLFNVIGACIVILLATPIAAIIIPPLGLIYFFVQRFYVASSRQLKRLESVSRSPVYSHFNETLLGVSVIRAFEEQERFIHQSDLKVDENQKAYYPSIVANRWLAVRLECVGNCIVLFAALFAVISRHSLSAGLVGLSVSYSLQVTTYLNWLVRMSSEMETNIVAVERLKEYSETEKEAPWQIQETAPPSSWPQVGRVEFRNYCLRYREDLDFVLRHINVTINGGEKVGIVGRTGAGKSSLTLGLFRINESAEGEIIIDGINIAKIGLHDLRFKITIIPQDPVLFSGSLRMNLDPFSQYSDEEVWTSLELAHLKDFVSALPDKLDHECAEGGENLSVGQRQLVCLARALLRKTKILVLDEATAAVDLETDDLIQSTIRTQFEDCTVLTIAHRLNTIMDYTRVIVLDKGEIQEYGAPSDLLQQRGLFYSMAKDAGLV

Row | Structure (SMILES) | inhibition at 1 h, 10 µM
25 | N#Cc1ccc(Nc2cc(NCc3cccnc3)nc(-c3ccccc3)n2)cc1 | > 20%
26 | N#Cc1ccc(Nc2cc(Nc3cccc(O)c3)nc(-c3ccccc3)n2)cc1 | > 20%
27 | CCCNc1cc(Nc2ccc(C#N)cc2)nc(-c2ccccc2)n1 | > 20%

Target: T1, Broad substrate specificity ATP-binding cassette transporter ABCG2 (Homo sapiens, UniProt Q9UNQ0)
T1 sequence (Q9UNQ0 whole entry): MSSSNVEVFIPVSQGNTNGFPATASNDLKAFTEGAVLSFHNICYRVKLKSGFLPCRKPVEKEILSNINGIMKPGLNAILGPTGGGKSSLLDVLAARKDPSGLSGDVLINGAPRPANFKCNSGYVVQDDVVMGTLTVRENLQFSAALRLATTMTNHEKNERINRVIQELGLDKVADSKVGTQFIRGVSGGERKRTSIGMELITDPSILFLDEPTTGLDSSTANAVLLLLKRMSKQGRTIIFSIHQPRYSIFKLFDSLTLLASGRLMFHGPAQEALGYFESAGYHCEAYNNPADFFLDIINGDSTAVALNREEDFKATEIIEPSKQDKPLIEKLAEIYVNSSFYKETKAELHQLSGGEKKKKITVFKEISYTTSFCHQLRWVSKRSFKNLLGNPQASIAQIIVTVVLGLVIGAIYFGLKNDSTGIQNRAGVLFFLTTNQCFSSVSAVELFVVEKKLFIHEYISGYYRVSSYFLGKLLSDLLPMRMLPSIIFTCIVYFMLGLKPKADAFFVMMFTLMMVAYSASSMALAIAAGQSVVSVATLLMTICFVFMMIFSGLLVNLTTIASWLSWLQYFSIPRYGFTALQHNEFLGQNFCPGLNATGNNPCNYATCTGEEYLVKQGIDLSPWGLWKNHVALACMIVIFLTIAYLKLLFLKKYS
Experiment: Inhibition of ABCG2 (unknown origin) expressed in MDCK-II cells assessed as reduction in pheophorbide A efflux measured after 2 hrs by flow cytometry
Format: cell-based
Settings: not given
Procedure, shortened: (§2)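 Pheophorbide A accumulation in MDCK II BCRP cells, about 45,000 cells/well in Krebs-HEPES buffer pH 7.4. Compound dilutions were prepared at 0.316–100 µM, and 20 µL of 5 µM pheophorbide A was added. Incubated 2 h at 37 °C, 5% CO2. Fluorescence read by flow cytometry (ex 488 nm, em 695/50 nm). IC50 and Imax are mean ± SEM of at least three independent experiments.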

Row | IC50 | Structure (SMILES)
28 | 0.608 µM | N#Cc1ccc(Nc2cc(Nc3cccc(O)c3)nc(-c3ccccc3)n2)cc1
29 | 0.141 µM | CNc1cc(Nc2ccc(C#N)cc2)nc(-c2ccccc2)n1
30 | 0.21 µM | N#Cc1ccc(Nc2cc(NCc3ccccn3)nc(-c3ccccc3)n2)cc1
31 | 0.5 µM | CCCCNc1cc(Nc2ccc(C#N)cc2)nc(-c2ccccc2)n1
32 | 0.293 µM | CCCNc1cc(Nc2ccc(C#N)cc2)nc(-c2ccccc2)n1

The next lines start with the compound.

Row | Structure (SMILES) | IC50
33 | N#Cc1ccc(Nc2cc(NCc3cccnc3)nc(-c3ccccc3)n2)cc1 | 0.373 µM
34 | N#Cc1ccc(Nc2cc(NCc3ccncc3)nc(-c3ccccc3)n2)cc1 | 0.435 µM
35 | N#Cc1ccc(Nc2cc(NCCCCc3ccccc3)nc(-c3ccccc3)n2)cc1 | 0.147 µM

Target: T2, ABCG2 (Homo sapiens, UniProt Q9UNQ0)
T2 sequence (Q9UNQ0 whole entry): T1 sequence (Q9UNQ0 whole entry)
Experiment: Inhibition of ABCG2 (unknown origin) expressed in MDCK-II cells assessed as reduction in pheophorbide A efflux measured after 2 hrs by flow cytometry relative to Ko143
Format: cell-based
Settings: MDCK-II cells expressing ABCG2, probe pheophorbide A, read-out: Imax
Procedure, shortened: as §2

Row | Emax at 2 h | Structure (SMILES)
36 | 66% | N#Cc1ccc(Nc2cc(Nc3cccc(O)c3)nc(-c3ccccc3)n2)cc1
37 | 68% | CNc1cc(Nc2ccc(C#N)cc2)nc(-c2ccccc2)n1
38 | 88% | N#Cc1ccc(Nc2cc(NCc3ccccn3)nc(-c3ccccc3)n2)cc1
39 | 73% | CCCCNc1cc(Nc2ccc(C#N)cc2)nc(-c2ccccc2)n1
40 | 89% | CCCNc1cc(Nc2ccc(C#N)cc2)nc(-c2ccccc2)n1

The next lines start with the compound.

Row | Structure (SMILES) | Emax at 2 h
41 | N#Cc1ccc(Nc2cc(NCc3cccnc3)nc(-c3ccccc3)n2)cc1 | 91%
42 | N#Cc1ccc(Nc2cc(NCc3ccncc3)nc(-c3ccccc3)n2)cc1 | 78%
43 | N#Cc1ccc(Nc2cc(NCCCCc3ccccc3)nc(-c3ccccc3)n2)cc1 | 61%

Test system: not listed separately
Experiment: Cytotoxicity against ABCG2 overexpressing MDCK-II cells assessed as reduction in cell viability measured after 72 hrs by MTT assay
Format: ADME, cell-based, Canis lupus familiaris
Settings: dog
Procedure, shortened: as §1

Row | Structure (SMILES) | GI50 at 72 h
44 | N#Cc1ccc(Nc2cc(NCc3cccnc3)nc(-c3ccccc3)n2)cc1 | 5.54 µM
45 | N#Cc1ccc(Nc2cc(Nc3cccc(O)c3)nc(-c3ccccc3)n2)cc1 | 5.12 µM
46 | CNc1cc(Nc2ccc(C#N)cc2)nc(-c2ccccc2)n1 | 25 µM
47 | N#Cc1ccc(Nc2cc(NCc3ccncc3)nc(-c3ccccc3)n2)cc1 | 10 µM
48 | N#Cc1ccc(Nc2cc(NCc3ccccn3)nc(-c3ccccc3)n2)cc1 | 8.56 µM
49 | CCCCNc1cc(Nc2ccc(C#N)cc2)nc(-c2ccccc2)n1 | 6.08 µM
50 | N#Cc1ccc(Nc2cc(NCCCCc3ccccc3)nc(-c3ccccc3)n2)cc1 | 9.48 µM
51 | CCCNc1cc(Nc2ccc(C#N)cc2)nc(-c2ccccc2)n1 | 6.56 µM

Test system: not listed separately
Experiment: Cytotoxicity against ABCB1 over expressing human A2780 ADR cells assessed as reduction in cell viability measured after 72 hrs by MTT assay
Format: ADME, cell-based
Settings: ABCB1 overexpressing A2780 ADR cells
Procedure, shortened: as §1

Row | Structure (SMILES) | GI50 at 72 h
52 | N#Cc1ccc(Nc2cc(Nc3cccc(O)c3)nc(-c3ccccc3)n2)cc1 | 5.91 µM
53 | CCCNc1cc(Nc2ccc(C#N)cc2)nc(-c2ccccc2)n1 | 12.3 µM

Test system: not listed separately
Experiment: Cytotoxicity against human A2780 cells assessed as reduction in cell viability measured after 72 hrs by MTT assay
Settings: not given

Row | Structure (SMILES) | GI50 at 72 h
54 | CCCNc1cc(Nc2ccc(C#N)cc2)nc(-c2ccccc2)n1 | 15.1 µM

Test system: not listed separately
Experiment: Cytotoxicity against ABCB1 over expressing human A2780 cells assessed as reduction in cell viability measured after 72 hrs by MTT assay
Format: ADME, cell-based
Settings: in the assay text read “human A2780 cells” for “ABCB1 over expressing human A2780 cells”
Procedure, shortened: as §1

Row | Structure (SMILES) | GI50 at 72 h
55 | N#Cc1ccc(Nc2cc(Nc3cccc(O)c3)nc(-c3ccccc3)n2)cc1 | 3.55 µM

Target: ATP-dependent translocase ABCB1 (Homo sapiens, UniProt P08183)
Experiment: Inhibition of ABCB1 (unknown origin) expressed in human A2780 ADR cells assessed as reduction in calcein AM efflux preincubated for 30 mins followed by calcein AM addition and measured at 60 secs interval for 1 hr by fluorescence assay
Format: cell-based
Settings: a2780 adr
Procedure, shortened: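 Calcein AM accumulation in A2780/ADR cells (30,000/well, Krebs-HEPES buffer pH 7.4). Cells preincubated with compound 30 min at 37 °C, 5% CO2. Then 20 µL of 3.125 µM calcein AM added. Fluorescence (ex 485/em 520 nm) read every 60 s for 1 h. […] Screening at 10 µM.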

Chain of ATP-dependent translocase ABCB1 (P08183 whole entry): as the sequence (P08183 whole entry) above

Row | Structure (SMILES) | IC50
56 | N#Cc1ccc(Nc2cc(NCCCCc3ccccc3)nc(-c3ccccc3)n2)cc1 | Not Active

Same assay, conditions: read-out: IC50

Row | IC50 | Structure (SMILES)
57 | 3.52 µM | N#Cc1ccc(Nc2cc(Nc3cccc(O)c3)nc(-c3ccccc3)n2)cc1
58 | 25.9 µM | CNc1cc(Nc2ccc(C#N)cc2)nc(-c2ccccc2)n1
59 | 3.4 µM | N#Cc1ccc(Nc2cc(NCc3ccccn3)nc(-c3ccccc3)n2)cc1
60 | 6.62 µM | CCCCNc1cc(Nc2ccc(C#N)cc2)nc(-c2ccccc2)n1
61 | 5.9 µM | CCCNc1cc(Nc2ccc(C#N)cc2)nc(-c2ccccc2)n1

Continued, compound first:

Row | Structure (SMILES) | IC50
62 | N#Cc1ccc(Nc2cc(NCc3cccnc3)nc(-c3ccccc3)n2)cc1 | 5.41 µM
63 | N#Cc1ccc(Nc2cc(NCc3ccncc3)nc(-c3ccccc3)n2)cc1 | 4.26 µM
